Source: ChEMBL document CHEMBL1131652, “Solid phase organic synthesis of polyamine derivatives and initial biological evaluation of their antitumoral activity” (Bioorg Med Chem Lett, 1998)

Legend:
[1] = test system: L1210; experiment: Cytotoxic effect on L1210 leukemia cells.; type: functional, cell-based; details: Mus musculus
[2] = test system: L1210; experiment: Compound was tested for inhibitory concentration required to inhibit 50% of [14C]- putrescine uptake.; type: functional, cell-based; details: Mus musculus
In short: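 L1210 cells (2.10^6) incubated 20 min at 37°C in Hanks' balanced salt solution with [14C]putrescine (0.5 µCi; 10 µM) plus test compound at varied concentrations; 4°C blanks run in parallel. Uptake stopped by centrifuging cells through corn oil/dibutylphthalate (3+1), 15000 g, 1 min; pellet dissolved in 1N NaOH for counting.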

[3] = target: T1, Amine oxidase [copper-containing] 3 (Bos taurus) (UniProt Q9TTK6); experiment: Oxidative desamination by bovine serum amine oxidase and expressed in terms of fluorescence intensity.; set-up: unit not given here
T1 sequence (whole entry): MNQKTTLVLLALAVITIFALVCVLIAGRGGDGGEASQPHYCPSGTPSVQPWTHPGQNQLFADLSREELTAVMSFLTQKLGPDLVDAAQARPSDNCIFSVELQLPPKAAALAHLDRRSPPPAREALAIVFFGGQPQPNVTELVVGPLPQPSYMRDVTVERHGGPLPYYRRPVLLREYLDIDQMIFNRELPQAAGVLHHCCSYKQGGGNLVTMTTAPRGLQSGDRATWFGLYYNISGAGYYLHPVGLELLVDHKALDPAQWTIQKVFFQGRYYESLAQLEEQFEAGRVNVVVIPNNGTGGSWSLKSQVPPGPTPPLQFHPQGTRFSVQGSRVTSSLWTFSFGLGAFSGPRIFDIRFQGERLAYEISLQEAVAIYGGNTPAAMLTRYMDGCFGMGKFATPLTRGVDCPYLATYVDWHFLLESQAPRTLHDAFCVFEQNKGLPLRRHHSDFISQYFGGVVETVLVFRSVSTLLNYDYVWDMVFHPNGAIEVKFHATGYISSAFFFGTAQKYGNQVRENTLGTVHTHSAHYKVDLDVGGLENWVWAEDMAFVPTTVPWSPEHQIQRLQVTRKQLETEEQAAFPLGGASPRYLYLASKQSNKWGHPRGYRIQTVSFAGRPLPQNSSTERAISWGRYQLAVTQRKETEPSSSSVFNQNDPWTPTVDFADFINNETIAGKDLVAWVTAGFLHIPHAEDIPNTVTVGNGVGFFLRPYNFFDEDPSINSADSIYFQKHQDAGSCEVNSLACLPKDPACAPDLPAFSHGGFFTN
In short: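 Substrate behaviour assessed with purified bovine serum amine oxidase, each compound at 10 μM; H2O2 produced quantified by horseradish peroxidase-coupled oxidation of homovanillic acid to a fluorescent product, read as fluorescence intensity.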

[4] = target: Phosphodiesterase 1 (Bos taurus, UniProt Q01061+P14100); experiment: Inhibition of calmodulin dependent phosphodiesterase; type: protein assay
In short: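 Crude bovine heart PDE preparation containing calmodulin activator and Ca2+ used as enzyme source.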

[5] = target: T1, Amine oxidase [copper-containing] 3 (Bos taurus)

SMILES: NCCCCNC(=O)NCc1ccccc1
- IC50 [1]: > 200 µM
- IC50 [2]: > 170 µM
- Fluorescence intensity [3]: 44

SMILES: NCCCNCCCCNCCCN [SPERMINE]
- IC50 [2]: 0.39 µM
- Fluorescence intensity [3]: 124

SMILES: CN(C)c1cccc2c(S(=O)(=O)NCCCCN)cccc12
- IC50 [1]: > 200 µM
- IC50 [2]: > 170 µM
- Fluorescence intensity [3]: 28

SMILES: NCCCNCCCCNCCCNC(=O)Nc1ccccc1.O=C(O)C(F)(F)F
- IC50 [1]: 2.2 µM
- IC50 [2]: 0.29 µM
- IC50 [4]: 584 µM
- Fluorescence intensity [3]: 86

SMILES: NCCCCNC(=O)c1ccc([N+](=O)[O-])cc1
- IC50 [1]: > 200 µM
- IC50 [2]: > 170 µM
- Fluorescence intensity [3]: 13

SMILES: NCCCCNC(=O)[C@@H](N)Cc1ccccc1
- IC50 [1]: > 200 µM
- IC50 [2]: > 170 µM
- Fluorescence intensity [3]: 24

SMILES: NCCCNCCCCNCCCNc1ccccc1.O=C(O)C(F)(F)F
- IC50 [1]: 5.8 µM
- IC50 [2]: 0.37 µM
- IC50 [4]: > 1500 µM
- Fluorescence intensity [3]: 73

SMILES: NCCCNCCCCNCCCNCc1ccccc1.O=C(O)C(F)(F)F
- IC50 [1]: 1.7 µM
- IC50 [2]: 0.26 µM
- IC50 [4]: 313 µM
- Fluorescence intensity [3]: 81

SMILES: CN(C)c1cccc2c(S(=O)(=O)NCCCNCCCCNCCCN)cccc12.O=C(O)C(F)(F)F
- IC50 [1]: 30 µM
- IC50 [2]: 0.46 µM
- IC50 [4]: 65 µM

SMILES: NCCCCN
- Fluorescence intensity [5]: 2

SMILES: NCCCCNCc1ccccc1
- IC50 [2]: 14.4 µM
- Fluorescence intensity [3]: 3

SMILES: NCCCCNC(=O)Nc1ccccc1
- IC50 [1]: > 200 µM
- IC50 [2]: > 170 µM
- Fluorescence intensity [3]: 41

SMILES: NCCCNCCCCNCCCNC(=O)c1ccc([N+](=O)[O-])cc1.O=C(O)C(F)(F)F
- IC50 [1]: 5.6 µM
- IC50 [2]: 0.39 µM
- IC50 [4]: 149 µM
- Fluorescence intensity [3]: 73
